Experiments:
Format in all cases: functional
OVCAR-3 = assay: Cytotoxicity against human OVCAR3 cells after 48 hrs by SRB assay; conditions: OVCAR-3, 48 h
How it was run: (§1)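 NCI 60-cell-line screen. Cells preincubated 24 h at 37 °C, 5% CO2; time-zero plates TCA-fixed. Compounds dissolved in DMSO and tested at five concentrations (100, 10, 1.0, 0.1, 0.01 µM) for 48 h continuous exposure. Adherent cells fixed with cold TCA (10% final), then SRB stained; absorbance at 515 nm. GI50, TGI and LC50 calculated from growth relative to time-zero and untreated controls.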

HOP-62 = assay: Cytotoxicity against human HOP62 cells after 48 hrs by SRB assay; conditions: HOP-62, 48 h; how it was run: as §1
SF-268 = assay: Cytotoxicity against human SF268 cells after 48 hrs by SRB assay; conditions: SF-268, 48 h; how it was run: as §1
Plasmodium falciparum = assay: Antimalarial activity against Plasmodium falciparum NF54 infected in human serum at 20 ug/ml after 48 hrs by fluorometric method
How it was run: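 Asynchronous P. falciparum NF54 at 1.5–2% parasitemia, 5% hematocrit in RPMI with 10% human serum, exposed 48 h at 37 °C under 90% N2/5% CO2/5% O2 at the stated concentration; parasite DNA stained with ethidium bromide after proteinase K lysis; viability % = (Flu treated − medium)/(Flu untreated − medium) ×100; triplicate.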

ACHN = assay: Cytotoxicity against human ACHN cells after 48 hrs by SRB assay; conditions: for CC50: read-out: LC50 (the source's name); how it was run: as §1
HOP-92 = assay: Cytotoxicity against human HOP92 cells after 48 hrs by SRB assay; conditions: HOP-92, 48 h; how it was run: as §1
MCF7 = assay: Cytotoxicity against human MCF7 cells after 48 hrs by SRB assay; conditions: MCF7, 48 h; for CC50: read-out: LC50 (the source's name); how it was run: as §1
NCI-H460 = assay: Cytotoxicity against human NCI-H460 cells after 48 hrs by SRB assay; conditions: NCI-H460, 48 h; how it was run: as §1
SN12C = assay: Cytotoxicity against human SN12C cells after 48 hrs by SRB assay; how it was run: as §1
HCC 2998 = assay: Cytotoxicity against human HCC2998 cells after 48 hrs by SRB assay; conditions: HCC 2998, 48 h; how it was run: as §1
MDA-MB-435 = assay: Cytotoxicity against human MDA-MB-435 cells after 48 hrs by SRB assay; conditions: MDA-MB-435, 48 h; how it was run: as §1
[1] = Cytotoxicity against human EKVX cells after 48 hrs by SRB assay; how it was run: as §1
SNB-19 = assay: Cytotoxicity against human SNB19 cells after 48 hrs by SRB assay; conditions: SNB-19, 48 h
How it was run: (§2)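 NCI 60-cell screen. Cells grew 24 h (37 °C, 5% CO2) before compound was added. Compounds were in DMSO and diluted in medium with gentamicin, then tested at five levels (100, 10, 1.0, 0.1, 0.01 µM) with 48 h continuous exposure. Adherent cells were fixed with TCA (10% final) and stained with 0.4% SRB, absorbance read at 515 nm. A time-zero plate was included. LC50 is the concentration giving 50% loss of protein relative to time zero.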

SK-MEL-28 = assay: Cytotoxicity against human SK-MEL-28 cells after 48 hrs by SRB assay; conditions: SK-MEL-28, 48 h; for CC50: read-out: LC50 (the source's name); how it was run: as §1
RPMI-8226 = assay: Cytotoxicity against human RPMI8226 cells after 48 hrs by SRB assay; conditions: RPMI-8226, 48 h; how it was run: as §1
HCT-116 = assay: Cytotoxicity against human HCT116 cells after 48 hrs by SRB assay; conditions: HCT-116, 48 h; how it was run: as §1
T47D = assay: Cytotoxicity against human T47D cells after 48 hrs by SRB assay; how it was run: as §2
NCI-H226 = assay: Cytotoxicity against human NCI-H226 cells after 48 hrs by SRB assay; conditions: NCI-H226, 48 h; how it was run: as §1
OVCAR-8 = assay: Cytotoxicity against human OVCAR8 cells after 48 hrs by SRB assay; conditions: OVCAR-8, 48 h; how it was run: as §1
OVCAR-5 = assay: Cytotoxicity against human OVCAR5 cells after 48 hrs by SRB assay; conditions: OVCAR-5, 48 h; how it was run: as §1
SK-MEL-5 = assay: Cytotoxicity against human SK-MEL-5 cells after 48 hrs by SRB assay; conditions: SK-MEL-5, 48 h; how it was run: as §1
K562 = assay: Cytotoxicity against human K562 cells after 48 hrs by SRB assay; conditions: K562, 48 h; how it was run: as §1
SK-MEL-2 = assay: Cytotoxicity against human SK-MEL-2 cells after 48 hrs by SRB assay; conditions: SK-MEL-2, 48 h; how it was run: as §1

For `Cc1ccc(C2CC(c3ccc(Nc4ccnc5cc(Cl)ccc45)cc3)=NN2C=O)cc1` (stereo not given), the GI50 (OVCAR-3) was 6.82 µM, the LC50 (OVCAR-3) was greater than 100 µM and the GI50 (HOP-62) was greater than 100000 nM. The LC50 (50% lethal concentration) (HOP-62) was greater than 100 µM, the GI50 (SF-268) was 8.61 µM and the LC50 (SF-268) was greater than 100 µM. It also gave an inhibition at 20 µg/mL (Plasmodium falciparum) of 0%, a GI50 (ACHN) of 3270 nM and a CC50 (ACHN) greater than 100 µM. For the same compound, the GI50 (HOP-92) was 2140 nM, the LC50 (concentration killing 50% of cells) (HOP-92) was greater than 100 µM and the GI50 (MCF7) was 8.39 µM. It also gave a CC50 (MCF7) greater than 100 µM, a GI50 (NCI-H460) greater than 100000 nM and an LC50 (NCI-H460) greater than 100 µM. The GI50 (SN12C) was 7.23 µM, the LC50 (50% net cell kill relative to time zero) (SN12C) was greater than 100 µM and the GI50 (HCC 2998) was 7.44 µM. It also gave an LC50 (HCC 2998) greater than 100 µM, a GI50 (MDA-MB-435) of 1950 nM and an LC50 (MDA-MB-435) greater than 100 µM. It also gave an LC50 [1] greater than 100 µM, a GI50 (SNB-19) greater than 100000 nM and an LC50 (SNB-19) greater than 100 µM. It also gave a GI50 (SK-MEL-28) greater than 100000 nM, a CC50 (SK-MEL-28) greater than 100 µM and a GI50 (RPMI-8226) of 2180 nM. It also gave an LC50 (concentration killing 50% of cells) (RPMI-8226) greater than 100 µM, a GI50 (HCT-116) of 25.2 µM and an LC50 (HCT-116) greater than 100 µM. It also gave a GI50 (T47D) of 1510 nM, an LC50 (concentration giving 50% cell kill relative to time zero) (T47D) greater than 100 µM and a GI50 (NCI-H226) greater than 100 µM. The LC50 (50% lethal concentration) (NCI-H226) was greater than 100 µM, the GI50 (OVCAR-8) was greater than 100000 nM and the LC50 (50% net cell kill) (OVCAR-8) was greater than 100 µM. It also gave a GI50 (OVCAR-5) greater than 100000 nM, an LC50 (OVCAR-5) greater than 100 µM and a GI50 (SK-MEL-5) of 1740 nM. The LC50 (concentration killing 50% of cells present at time zero) (SK-MEL-5) was greater than 100 µM.

`O=CN1N=C(c2cccc(Nc3ccnc4cc(Cl)ccc34)c2)CC1c1ccccc1` (stereo not given) gave a GI50 (OVCAR-3) of 0.28 µM, an LC50 (OVCAR-3) of 7.38 µM and a GI50 (HOP-62) of 510 nM. For the same compound, the LC50 (50% lethal concentration) (HOP-62) was greater than 100 µM, the GI50 (SF-268) was 1.04 µM and the LC50 (SF-268) was greater than 100 µM. The inhibition at 20 µg/mL (Plasmodium falciparum) was 0%, the GI50 (ACHN) was 860 nM and the CC50 (ACHN) was greater than 100 µM. For the same compound, the GI50 (HOP-92) was 210 nM, the LC50 (concentration killing 50% of cells) (HOP-92) was greater than 100 µM and the GI50 (MCF7) was 0.34 µM. The CC50 (MCF7) was greater than 100 µM, the GI50 (NCI-H460) was 410 nM and the LC50 (NCI-H460) was greater than 100 µM. It also gave a GI50 (SN12C) of 0.63 µM, an LC50 (50% net cell kill relative to time zero) (SN12C) greater than 100 µM and a GI50 (HCC 2998) of 1.22 µM. For the same compound, the LC50 (HCC 2998) was greater than 100 µM, the GI50 (MDA-MB-435) was 130 nM and the LC50 (MDA-MB-435) was greater than 100 µM. The GI50 [1] was 950 nM, the LC50 [1] was greater than 100 µM and the GI50 (SNB-19) was 600 nM. For the same compound, the LC50 (SNB-19) was greater than 100 µM, the GI50 (SK-MEL-28) was 760 nM and the CC50 (SK-MEL-28) was greater than 100 µM. The GI50 (RPMI-8226) was 490 nM, the LC50 (concentration killing 50% of cells) (RPMI-8226) was greater than 100 µM and the GI50 (K562) was 260 nM. The LC50 (concentration killing 50% of cells) (K562) was greater than 100 µM, the GI50 (SK-MEL-2) was 260 nM and the LC50 (SK-MEL-2) was greater than 100 µM. For the same compound, the GI50 (HCT-116) was 0.39 µM, the LC50 (HCT-116) was 4.75 µM and the GI50 (T47D) was 340 nM. The LC50 (concentration giving 50% cell kill relative to time zero) (T47D) was greater than 100 µM, the GI50 (NCI-H226) was 6.91 µM and the LC50 (50% lethal concentration) (NCI-H226) was greater than 100 µM. The GI50 (OVCAR-8) was 510 nM, the LC50 (50% net cell kill) (OVCAR-8) was 56 µM and the GI50 (OVCAR-5) was 1380 nM. It also gave an LC50 (OVCAR-5) greater than 100 µM, a GI50 (SK-MEL-5) of 290 nM and an LC50 (concentration killing 50% of cells present at time zero) (SK-MEL-5) of 64.2 µM.
